{"source": "ChEMBL document CHEMBL3098046", "about": "“Fragment-based discovery of 6-azaindazoles as inhibitors of bacterial DNA ligase” (ACS Med Chem Lett, 2013)", "key": {"DNA ligase [1]": {"target": "T1, DNA ligase (Staphylococcus aureus, UniProt Q9AIU7)", "T1 sequence (Q9AIU7 whole entry)": "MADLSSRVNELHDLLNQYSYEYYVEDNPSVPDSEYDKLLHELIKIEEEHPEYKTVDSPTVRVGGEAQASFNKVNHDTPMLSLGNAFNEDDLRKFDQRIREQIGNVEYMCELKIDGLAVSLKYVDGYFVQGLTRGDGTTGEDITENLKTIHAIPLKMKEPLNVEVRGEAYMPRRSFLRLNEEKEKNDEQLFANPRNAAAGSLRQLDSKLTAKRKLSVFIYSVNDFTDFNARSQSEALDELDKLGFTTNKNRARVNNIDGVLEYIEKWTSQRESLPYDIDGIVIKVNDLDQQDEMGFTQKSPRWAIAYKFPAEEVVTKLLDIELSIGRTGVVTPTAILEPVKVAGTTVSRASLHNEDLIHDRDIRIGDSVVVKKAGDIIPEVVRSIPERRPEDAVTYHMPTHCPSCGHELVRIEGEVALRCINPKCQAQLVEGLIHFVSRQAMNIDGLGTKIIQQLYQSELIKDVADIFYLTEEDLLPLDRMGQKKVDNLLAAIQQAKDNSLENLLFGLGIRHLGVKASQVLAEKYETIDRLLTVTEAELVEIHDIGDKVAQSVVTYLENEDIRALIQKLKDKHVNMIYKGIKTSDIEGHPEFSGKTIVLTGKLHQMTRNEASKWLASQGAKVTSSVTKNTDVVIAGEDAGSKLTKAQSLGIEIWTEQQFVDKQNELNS", "experiment": "Binding affinity to C-terminal 6xHis-tagged Staphylococcus aureus DNA ligase (1 to 312) expressed in Escherichia coli BL21 (DE3) by ITC assay"}, "DNA ligase [2]": {"target": "T1, DNA ligase", "experiment": "Inhibition of C-terminal 6xHis-tagged full length recombinant Staphylococcus aureus DNA ligase (1 to 312) expressed in Escherichia coli BL21 (DE3) using oligonucleotide as substrate after 10 mins by TR-FRET assay"}, "L5178Y": {"system": "L5178Y", "experiment": "Cytotoxicity against TK +/- expressing mouse L5178Y cells", "format": "cell-based", "procedure,_shortened": "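Mouse lymphoma cell line (described as lung lymphoma) used for general cytotoxicity, tested up to a highest concentration of 100 μM.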"}, "Pseudomonas aeruginosa [3]": {"system": "Pseudomonas aeruginosa", "experiment": "Antibacterial activity against Pseudomonas aeruginosa PAO322 after 18 to 24 hrs by broth microdilution method", "format": "functional"}, "Klebsiella pneumoniae [4]": {"system": "Klebsiella pneumoniae", "experiment": "Antibacterial activity against TolC deficient Klebsiella pneumoniae 1161486a after 18 to 24 hrs by broth microdilution method", "format": "functional"}, "Escherichia coli [5]": {"system": "Escherichia coli", "experiment": "Antibacterial activity against TolC deficient Escherichia coli 7623 after 18 to 24 hrs by broth microdilution method", "format": "functional"}, "Haemophilus influenzae [6]": {"system": "Haemophilus influenzae", "experiment": "Antibacterial activity against AcrB deficient Haemophilus influenzae H128 after 18 to 24 hrs by broth microdilution method", "format": "functional"}, "Acinetobacter baumannii [7]": {"system": "Acinetobacter baumannii", "experiment": "Antibacterial activity against Acinetobacter baumannii BM4454 after 18 to 24 hrs by broth microdilution method", "format": "functional"}, "Pseudomonas aeruginosa [8]": {"system": "Pseudomonas aeruginosa", "experiment": "Antibacterial activity against Pseudomonas aeruginosa PAO(MV) after 18 to 24 hrs by broth microdilution method", "format": "functional"}, "Klebsiella pneumoniae [9]": {"system": "Klebsiella pneumoniae", "experiment": "Antibacterial activity against Klebsiella pneumoniae 1161486 after 18 to 24 hrs by broth microdilution method", "format": "functional"}, "Escherichia coli [10]": {"system": "Escherichia coli", "experiment": "Antibacterial activity against Escherichia coli 7623 after 18 to 24 hrs by broth microdilution method", "format": "functional"}, "Haemophilus influenzae [11]": {"system": "Haemophilus influenzae", "experiment": "Antibacterial activity against Haemophilus influenzae H128 after 18 to 24 hrs by broth microdilution method", "format": "functional"}, "Streptococcus pyogenes": {"system": "Streptococcus pyogenes", "experiment": "Antibacterial activity against Streptococcus pyogenes 1307006P after 18 to 24 hrs by broth microdilution method", "format": "functional"}, "Streptococcus pneumoniae": {"system": "Streptococcus pneumoniae", "experiment": "Antibacterial activity against Streptococcus pneumoniae 1629 after 18 to 24 hrs by broth microdilution method", "format": "functional"}, "Staphylococcus aureus [12]": {"system": "Staphylococcus aureus", "experiment": "Antibacterial activity against Staphylococcus aureus Oxford after 18 to 24 hrs by broth microdilution method", "format": "functional"}, "[13]": {"experiment": "Solubility of the compound", "format": "physicochemical"}, "[14]": {"experiment": "Inhibition of Escherichia coli LigA"}, "Escherichia coli [15]": {"system": "Escherichia coli", "experiment": "Antibacterial activity against TolC deficient Escherichia coli TOP10 expressing LigA R518H mutant by broth microdilution method", "format": "functional"}, "Escherichia coli [16]": {"system": "Escherichia coli", "experiment": "Antibacterial activity against TolC deficient Escherichia coli TOP10 expressing LigA R150S mutant by broth microdilution method", "format": "functional"}, "Escherichia coli [17]": {"system": "Escherichia coli", "experiment": "Antibacterial activity against TolC deficient Escherichia coli TOP10 expressing LigA G180E mutant by broth microdilution method", "format": "functional"}, "Escherichia coli [18]": {"system": "Escherichia coli", "experiment": "Antibacterial activity against TolC deficient Escherichia coli TOP10 by broth microdilution method", "format": "functional"}, "Staphylococcus aureus [19]": {"system": "Staphylococcus aureus", "experiment": "Antibacterial activity against Staphylococcus aureus RN4220 expressing pYH4-YerG/LigA by broth microdilution method in presence of anhydrotetracycline", "format": "functional"}, "Staphylococcus aureus [20]": {"system": "Staphylococcus aureus", "experiment": "Antibacterial activity against Staphylococcus aureus RN4220 expressing pYH4-YerG/LigA by broth microdilution method in absence of anhydrotetracycline", "format": "functional"}, "Staphylococcus aureus [21]": {"system": "Staphylococcus aureus", "experiment": "Antibacterial activity against Staphylococcus aureus RN4220 expressing pYH4 by broth microdilution method in presence of anhydrotetracycline", "format": "functional"}, "Staphylococcus aureus [22]": {"system": "Staphylococcus aureus", "experiment": "Antibacterial activity against Staphylococcus aureus RN4220 expressing pYH4 by broth microdilution method in absence of anhydrotetracycline", "format": "functional"}, "Acinetobacter baumannii [23]": {"system": "Acinetobacter baumannii", "experiment": "Antibacterial activity against Acinetobacter baumannii BM4652 expressing efflux transporter mutant after 18 to 24 hrs by broth microdilution method"}}}
{"compound": "Clc1cccc(-c2nc[nH]n2)n1", "values": [{"measurement": "Kd", "setting": "DNA ligase [1]", "result": 10, "unit": "µM"}, {"measurement": "IC50", "setting": "DNA ligase [2]", "result": 17, "unit": "µM"}]}
{"compound": "OCCNc1cc(-c2n[nH]c3cnccc23)nc(C(F)(F)F)c1", "values": [{"measurement": "IC50", "setting": "L5178Y", "result": 16, "unit": "µg/mL"}, {"measurement": "MIC", "setting": "Pseudomonas aeruginosa [3]", "result": "> 128", "unit": "µg/mL"}, {"measurement": "MIC", "setting": "Klebsiella pneumoniae [4]", "result": "> 128", "unit": "µg/mL"}, {"measurement": "MIC", "setting": "Escherichia coli [5]", "result": 128, "unit": "µg/mL"}, {"measurement": "MIC", "setting": "Haemophilus influenzae [6]", "result": 8, "unit": "µg/mL"}, {"measurement": "MIC", "setting": "Acinetobacter baumannii [7]", "result": "> 128", "unit": "µg/mL"}, {"measurement": "MIC", "setting": "Pseudomonas aeruginosa [8]", "result": "> 128", "unit": "µg/mL"}, {"measurement": "MIC", "setting": "Klebsiella pneumoniae [9]", "result": "> 128", "unit": "µg/mL"}, {"measurement": "MIC", "setting": "Escherichia coli [10]", "result": "> 128", "unit": "µg/mL"}, {"measurement": "MIC", "setting": "Haemophilus influenzae [11]", "result": 128, "unit": "µg/mL"}, {"measurement": "MIC", "setting": "Streptococcus pyogenes", "result": 128, "unit": "µg/mL"}, {"measurement": "MIC", "setting": "Streptococcus pneumoniae", "result": 64, "unit": "µg/mL"}, {"measurement": "MIC", "setting": "Staphylococcus aureus [12]", "result": 8, "unit": "µg/mL"}, {"measurement": "IC50", "setting": "DNA ligase [2]", "result": 0.23, "unit": "µM"}, {"measurement": "solubility", "setting": "[13]", "result": 113, "unit": "µg/mL"}]}
{"compound": "Clc1cncc(-c2nnc[nH]2)n1", "values": [{"measurement": "Kd", "setting": "DNA ligase [1]", "result": 38, "unit": "µM"}]}
{"compound": "c1cc(-c2nnc[nH]2)nc(C2CCC2)c1", "values": [{"measurement": "IC50", "setting": "DNA ligase [2]", "result": 53, "unit": "µM"}]}
{"compound": "Cc1cccc(-c2nnc[nH]2)n1", "values": [{"measurement": "IC50", "setting": "DNA ligase [2]", "result": 140, "unit": "µM"}]}
{"compound": "c1ccc(-c2nnc[nH]2)nc1", "values": [{"measurement": "IC50", "setting": "DNA ligase [2]", "result": 300, "unit": "µM"}]}
{"compound": "Nc1nc(OCC2CCC2)nc2c1ncn2[C@@H]1O[C@H](CF)[C@@H](O)[C@H]1O", "values": [{"measurement": "MIC", "setting": "Pseudomonas aeruginosa [3]", "result": 64, "unit": "µg/mL"}, {"measurement": "MIC", "setting": "Klebsiella pneumoniae [4]", "result": 8, "unit": "µg/mL"}, {"measurement": "MIC", "setting": "Escherichia coli [5]", "result": 8, "unit": "µg/mL"}, {"measurement": "MIC", "setting": "Haemophilus influenzae [6]", "result": 2, "unit": "µg/mL"}, {"measurement": "MIC", "setting": "Acinetobacter baumannii [7]", "result": "> 128", "unit": "µg/mL"}, {"measurement": "MIC", "setting": "Pseudomonas aeruginosa [8]", "result": "> 128", "unit": "µg/mL"}, {"measurement": "MIC", "setting": "Klebsiella pneumoniae [9]", "result": "> 128", "unit": "µg/mL"}, {"measurement": "MIC", "setting": "Escherichia coli [10]", "result": "> 128", "unit": "µg/mL"}, {"measurement": "MIC", "setting": "Haemophilus influenzae [11]", "result": 16, "unit": "µg/mL"}, {"measurement": "MIC", "setting": "Streptococcus pyogenes", "result": 8, "unit": "µg/mL"}, {"measurement": "MIC", "setting": "Streptococcus pneumoniae", "result": 2, "unit": "µg/mL"}, {"measurement": "MIC", "setting": "Staphylococcus aureus [12]", "result": 8, "unit": "µg/mL"}]}
{"compound": "OCCNc1cc(C(F)(F)F)nc(-c2n[nH]c3cnccc23)n1", "values": [{"measurement": "IC50", "setting": "[14]", "result": 0.097, "unit": "µM"}, {"measurement": "MIC", "setting": "Escherichia coli [15]", "result": 64, "unit": "µg/mL"}, {"measurement": "MIC", "setting": "Escherichia coli [16]", "result": 64, "unit": "µg/mL"}, {"measurement": "MIC", "setting": "Escherichia coli [17]", "result": 64, "unit": "µg/mL"}, {"measurement": "MIC", "setting": "Escherichia coli [18]", "result": 8, "unit": "µg/mL"}, {"measurement": "MIC", "setting": "Staphylococcus aureus [19]", "result": 128, "unit": "µg/mL"}, {"measurement": "MIC", "setting": "Staphylococcus aureus [20]", "result": 16, "unit": "µg/mL"}, {"measurement": "MIC", "setting": "Staphylococcus aureus [21]", "result": 8, "unit": "µg/mL"}, {"measurement": "MIC", "setting": "Staphylococcus aureus [22]", "result": 8, "unit": "µg/mL"}, {"measurement": "IC50", "setting": "L5178Y", "result": "> 36", "unit": "µg/mL"}, {"measurement": "MIC", "setting": "Pseudomonas aeruginosa [3]", "result": 32, "unit": "µg/mL"}, {"measurement": "MIC", "setting": "Klebsiella pneumoniae [4]", "result": 32, "unit": "µg/mL"}, {"measurement": "MIC", "setting": "Escherichia coli [5]", "result": 16, "unit": "µg/mL"}, {"measurement": "MIC", "setting": "Haemophilus influenzae [6]", "result": 1, "unit": "µg/mL"}, {"measurement": "MIC", "setting": "Acinetobacter baumannii [7]", "result": "> 128", "unit": "µg/mL"}, {"measurement": "MIC", "setting": "Pseudomonas aeruginosa [8]", "result": "> 128", "unit": "µg/mL"}, {"measurement": "MIC", "setting": "Klebsiella pneumoniae [9]", "result": "> 128", "unit": "µg/mL"}, {"measurement": "MIC", "setting": "Escherichia coli [10]", "result": "> 128", "unit": "µg/mL"}, {"measurement": "MIC", "setting": "Haemophilus influenzae [11]", "result": 16, "unit": "µg/mL"}, {"measurement": "MIC", "setting": "Streptococcus pyogenes", "result": 8, "unit": "µg/mL"}, {"measurement": "MIC", "setting": "Streptococcus pneumoniae", "result": 2, "unit": "µg/mL"}, {"measurement": "MIC", "setting": "Staphylococcus aureus [12]", "result": 4, "unit": "µg/mL"}, {"measurement": "Kd", "setting": "DNA ligase [1]", "result": 0.025, "unit": "µM"}, {"measurement": "IC50", "setting": "DNA ligase [2]", "result": 0.015, "unit": "µM"}, {"measurement": "MIC", "setting": "Acinetobacter baumannii [23]", "result": 32, "unit": "µg/mL"}]}
{"compound": "FC(F)(F)c1cccc(-c2n[nH]c3cnccc23)n1", "values": [{"measurement": "IC50", "setting": "DNA ligase [2]", "result": 0.22, "unit": "µM"}, {"measurement": "solubility", "setting": "[13]", "result": 12, "unit": "µg/mL"}]}
{"compound": "CC(F)(F)c1cccc(-c2nnc[nH]2)n1", "values": [{"measurement": "IC50", "setting": "DNA ligase [2]", "result": 21, "unit": "µM"}]}
{"compound": "FC(F)(F)c1cccc(-c2nc[nH]n2)n1", "values": [{"measurement": "IC50", "setting": "DNA ligase [2]", "result": 16, "unit": "µM"}]}
{"compound": "COc1cccc(-c2nnc[nH]2)n1", "values": [{"measurement": "IC50", "setting": "DNA ligase [2]", "result": 130, "unit": "µM"}]}
